Data from ChEMBL document CHEMBL4020797, “Design, synthesis and evaluation of antitumor acylated monoaminopyrroloquinazolines” (2017).

Key:
MDA-MB-231 = assay: Antiproliferative activity against human MDA-MB-231 after 72 hrs by MTT assay; type: functional; conditions: for GI50: MDA-MB-231, 72 h
Procedure, shortened: (§1)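 Triple-negative breast cancer cells were exposed to a range of compound concentrations for 72 h, and viable cells were then quantified spectrophotometrically with MTT reagent. GI50 (concentration giving 50% growth inhibition) was derived from dose-response curves by non-linear regression and reported as mean ± SD from at least two independent measurements. The highest concentration tested was 100 μM.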

MDA-MB-468 = assay: Antiproliferative activity against human MDA-MB-468 after 72 hrs by MTT assay; type: functional; conditions: for GI50: MDA-MB-468, 72 h; procedure, shortened: as §1

Structure (SMILES) | GI50 (MDA-MB-231) | GI50 (MDA-MB-468) | Activity (MDA-MB-231) | Activity (MDA-MB-468)
CC(=O)Nc1ncc2c(ccc3[nH]ccc32)n1 | > 100 µM | > 100 µM | – | –
CC(C)C(=O)Nc1ncc2c(ccc3[nH]ccc32)n1 | > 100 µM | > 100 µM | – | –
CCC(=O)Nc1ncc2c(ccc3[nH]ccc32)n1 | 72.8 µM | 28.3 µM | – | –
O=C(Nc1ncc2c(ccc3[nH]ccc32)n1)c1ccc2ccccc2c1 | 0.2 µM | 0.088 µM | Dose-dependent effect | Dose-dependent effect
CCCC(=O)Nc1ncc2c(ccc3[nH]ccc32)n1 | 3.46 µM | 2.02 µM | – | –
CC(C)(C)C(=O)Nc1ncc2c(ccc3[nH]ccc32)n1 | > 100 µM | > 100 µM | – | –
